# In ChEMBL document CHEMBL1140210, “In pursuit of natural product leads: synthesis and biological evaluation of 2-[3-hydroxy-2-[(3-hydroxypyridine-2-carbonyl)amino]phenyl]benzoxazole-4-carboxylic acid (A-33853) and its analogues: discovery of N-(2-benzoxazol-2-ylphenyl)benzamides as novel antileishmanial chemotypes” (J Med Chem, 2008):
# Active and inactive are the calls of the source. No cut-off for these calls is given here.
# Columns and labels:
# Plasmodium falciparum = test: Antimalarial activity against chloroquine and pyrimethamine-resistant Plasmodium falciparum K1 at 4.8 ug/mL; type: functional
# Leishmania donovani [1] = test: Antileishmanial activity against Leishmania donovani MHOM/ET/67/L82 at 0.8 ug/mL; type: functional
# Trypanosoma cruzi = test: Antitrypanosomal activity against Trypanosoma cruzi Tulahuen C2C4 at 4.8 ug/mL; type: functional
# Leishmania donovani [2] = test: Antileishmanial activity against Leishmania donovani MHOM/ET/67/L82 at 4.8 ug/mL; type: functional
# Leishmania donovani [3] = test: Antileishmanial activity against Leishmania donovani MHOM/ET/67/L82; type: functional, organism-based
# Outline: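 Tested on axenic amastigote cultures of L. donovani strain MHOM/ET/67/L82. Activity is reported as IC50.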
# [4] = Selectivity index, ratio of IC50 for rat L6 cells to IC50 for Leishmania donovani MHOM/ET/67/L82; type: toxicity, cell-based; conditions: read-out: Ratio IC50
# L6 = test: Cytotoxicity against rat L6 cells; type: cell-based; conditions: for IC50: Rattus norvegicus, L6; for Activity: rat, l6
# Leishmania donovani [5] = test: Antiparasitic activity against Leishmania donovani amastigote in mouse peritoneal macrophages assessed as reduction of parasite burden at 10 ug/mL after 96 hrs; type: functional, organism-based
SMILES,inhibition at 4.8 µg/mL (Plasmodium falciparum),inhibition at 0.8 µg/mL (Leishmania donovani [1]),inhibition at 4.8 µg/mL (Trypanosoma cruzi),inhibition at 4.8 µg/mL (Leishmania donovani [2]),IC50 (Leishmania donovani [3]),selectivity ratio [4],IC50 (L6),Activity (L6),Activity (Leishmania donovani [5])
O=C(Nc1c(O)cccc1-c1nc2c(C(=O)O)cccc2o1)c1ncccc1O,97%,100%,96%,100%,0.08 µM,185,14.2 µM,–,–
O=C(Nc1c(O)cccc1-c1nc2c(C(=O)O)cccc2o1)c1cccc(Cl)c1,–,–,–,–,1.93 µM,74,143 µM,–,–
O=C(Nc1c(O)cccc1-c1nc2c(C(=O)O)cccc2o1)c1ccc(F)c(F)c1F,–,–,–,–,1.9 µM,111,210 µM,–,–
COc1cccc(-c2nc3c(C(=O)O)cccc3o2)c1NC(=O)c1cccnc1Cl,–,< 30%,–,–,–,–,–,Not Traceable,–
O=C(Nc1ccccc1-c1nc2c(C(=O)O)cccc2o1)c1ccccc1,–,–,–,–,0.96 µM,118,114 µM,–,inactive
O=C(Nc1c(O)cccc1-c1nc2c(C(=O)O)cccc2o1)c1ccccc1O,–,–,–,–,0.85 µM,100,85.1 µM,–,inactive
Cc1cc(C(=O)Nc2c(O)cccc2-c2nc3c(C(=O)O)cccc3o2)no1,–,< 30%,–,–,–,–,–,Not Traceable,–
O=C(Nc1c(O)cccc1-c1nc2c(C(=O)O)cccc2o1)c1cc(-c2ccccc2)on1,–,–,–,–,0.93 µM,152,141 µM,–,inactive
O=C(Nc1c(O)cccc1-c1nc2c(C(=O)O)cccc2o1)c1cccnc1,–,–,–,–,4.36 µM,55,240 µM,–,–
O=C(Nc1c(O)cccc1-c1nc2c(C(=O)O)cccc2o1)c1cccnc1Cl,–,< 30%,–,–,–,–,–,Not Traceable,–
O=C(Nc1c(O)cccc1-c1nc2c(C(=O)O)cccc2o1)c1cc(O)c(O)c(O)c1,–,< 30%,–,–,–,–,–,Not Traceable,–
O=C(Nc1c(O)cccc1-c1nc2c(C(=O)O)cccc2o1)c1ccccc1,–,–,–,–,1.73 µM,> 138,> 240 µM,–,–
COc1cccc(-c2nc3c(C(=O)O)cccc3o2)c1NC(=O)c1cc2ccccc2[nH]1,–,–,–,–,3.07 µM,69,211 µM,–,–
CCCCCCCCCCCCCCCCOP(=O)([O-])OCC[N+](C)(C)C [MILTEFOSINE],–,–,–,–,–,565,147 µM,–,–
O=C(Nc1c(O)cccc1-c1nc2c(C(=O)O)cccc2o1)c1cnccn1,–,–,–,–,0.51 µM,185,94.4 µM,–,inactive
O=C(Nc1c(O)cccc1-c1nc2c(C(=O)O)cccc2o1)c1ccccn1,–,–,–,–,0.31 µM,99,30.6 µM,–,inactive
O=C(Nc1c(O)cccc1-c1nc2c(C(=O)O)cccc2o1)c1ncccc1F,–,–,–,–,0.52 µM,392,204 µM,–,inactive
O=C(Nc1c(O)cccc1-c1nc2c(C(=O)O)cccc2o1)c1cc(-c2ccccc2)nc2ccccc12,–,–,–,–,1.17 µM,92,108 µM,–,–
O=C(Nc1c(O)cccc1-c1nc2c(C(=O)O)cccc2o1)c1cc2ccccc2[nH]1,–,–,–,–,0.68 µM,312,212 µM,–,inactive
